In ChEMBL document CHEMBL2417455, “Design, synthesis and biological evaluation of new aryl thiosemicarbazone as antichagasic candidates” (Eur J Med Chem, 2013):
The source made the active and inactive calls. The calls are words filed in the database; no cut-off is given here.

Tests used:
[1] = tested on: Mus musculus; experiment: Mutagenicity in Swiss albino mouse at 100 mg/kg after 30 hrs by micronucleus test; format: toxicity, organism-based; design: dose 100 mg/kg; conditions: in vivo
Method in brief: (§1)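 Swiss albino mice (~30 g) were dosed by gavage at 50, 100 or 250 mg/kg bwt. Negative control received 1% CMC/0.2% Tween 40 aqueous solution by gavage; a water-only group set basal frequency. Tail blood was taken 30 h after treatment onto acridine orange slides and held ≥24 h at -20 °C in the dark. Micronuclei were counted per 1,000 reticulocytes per animal by fluorescence microscopy. Values are arithmetic means compared by one-way ANOVA/Tukey (P < 0.05).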

[2] = tested on: Trypanosoma cruzi; experiment: Trypanocidal activity against epimastigote stage of Trypanosoma cruzi Y after 72 hrs by MTT assay; format: functional, organism-based
Method in brief: (§2)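 Log-phase (7-day) Y-strain epimastigotes at 10⁷/mL in LIT medium with 10% fetal calf serum were exposed to DMSO-dissolved compound at 100, 50, 25, 10, 5, 2.5 and 1 µg/mL for 72 h at 28 °C. MTT-PMS was added for 75 min in the dark, then 10% SDS for 30 min. OD was read at 595 nm and percent death determined. IC50 by linear regression of OD. Triplicates, Probit analysis.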

[3] = biological target: Cruzipain (Trypanosoma cruzi) (UniProt P25779); experiment: Inhibition of Trypanosoma cruzi cruzain expressed in Escherichia coli DH5-alpha using Bz-Phe-Arg-AMC as substrate at 10 uM preincubated for 5 mins followed by substrate addition measured for 5 mins by spectrofluorimetric analysis relative to control
Method in brief: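 Recombinant cruzain at 0.23 nM in pH 6.5 buffer (50 mM Na2PO4, 2.5 mM EDTA), preincubated 5 min with or without inhibitor at a single 10 µM concentration. Bz-Phe-Arg-AMC was then added (stock 170 µM). Fluorescence was read at ex 380/em 460 nm, 37 °C, under magnetic stirring, for 5 min. Triplicate measurements.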

[4] = tested on: Trypanosoma cruzi; experiment: Trypanocidal activity against epimastigote stage of Trypanosoma cruzi Y at 50 ug/mL after 72 hrs by MTT assay relative to control; format: functional; method in brief: as §2
[5] = tested on: Mus musculus; experiment: Mutagenicity in Swiss albino mouse at 250 mg/kg after 30 hrs by micronucleus test; format: toxicity, organism-based; design: dose 250 mg/kg; conditions: in vivo; method in brief: as §1
[6] = tested on: Trypanosoma cruzi; experiment: Potency index, ratio of benznidazole IC50 to compound IC50 for epimastigote stage of Trypanosoma cruzi Y; format: functional
[7] = tested on: Trypanosoma cruzi; experiment: Trypanocidal activity against epimastigote stage of Trypanosoma cruzi Y at 5 ug/mL after 72 hrs by MTT assay relative to control; format: functional; method in brief: as §2
[8] = Trypanosoma cruzi, Y, 72 h, read-out: IC50

Sequence of Cruzipain (Trypanosoma cruzi) (P25779 123-467 limits assumed): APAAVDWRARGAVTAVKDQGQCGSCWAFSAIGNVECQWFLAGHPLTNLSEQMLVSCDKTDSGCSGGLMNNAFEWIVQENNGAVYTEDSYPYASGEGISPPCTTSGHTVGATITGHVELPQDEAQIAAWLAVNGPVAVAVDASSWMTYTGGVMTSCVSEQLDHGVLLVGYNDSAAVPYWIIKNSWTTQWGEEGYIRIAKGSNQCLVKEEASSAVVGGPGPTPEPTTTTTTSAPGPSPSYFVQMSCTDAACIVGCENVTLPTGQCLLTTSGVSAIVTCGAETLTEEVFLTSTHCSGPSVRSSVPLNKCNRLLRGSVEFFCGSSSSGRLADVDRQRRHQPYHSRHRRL

SMILES	inhibition [3]	Activity [1]	IC50 [2, 8]	other results
O=C(Cn1ccnc1[N+](=O)[O-])NCc1ccccc1 [BENZNIDAZOLE]		Toxic	34.6 µM	
C/C(=N\NC(N)=S)c1ccc(N)cc1	25%		> 480 µM	
NC/C(=N\NC(N)=S)c1ccccc1	inactive		> 409 µM	
C/C(=N\NC(N)=S)c1cccc([N+](=O)[O-])c1	5%		> 420 µM	inhibition at 5 µg/mL [7]: 3%
C/C(=N\N=C(/N)S)c1ccccc1 [PHENYL(METHYL)THIOSEMICARBAZONE]	inactive		195 µM	
C/C(=N\NC(N)=S)c1ccc(N)c([N+](=O)[O-])c1	55%			IC50 [2]: Not Active
C/C(=N\NC(N)=S)c1ccc([N+](=O)[O-])c(N)c1	65%		239 µM	
C/C(=N\NC(N)=S)c1cccc(N)c1	inactive		> 480 µM	

Continued, in another order:

inhibition [3]	SMILES	Activity [1]	IC50 [2, 8]	other results
inactive	NC/C(=N\NC(N)=S)c1cccc([N+](=O)[O-])c1		> 299 µM	inhibition at 50 µg/mL [4]: 3%
10%	NC(=S)N/N=C(\CO)c1ccc([N+](=O)[O-])cc1	Non-toxic	37.7 µM	Activity [5]: Non-toxic
20%	Br.NC/C(=N\NC(N)=S)c1ccc([N+](=O)[O-])cc1	Non-toxic	6.3 µM	Activity [5]: Non-toxic; Ratio IC50 [6]: 5
50%	NC(=S)N/N=C(\CNC(=O)CCC(=O)O)c1ccc([N+](=O)[O-])cc1	Non-toxic	12 µM	Activity [5]: Non-toxic
10%	NC(=S)N/N=C(\COC(=O)CCC(=O)O)c1ccc([N+](=O)[O-])cc1		116 µM	
